The target of experiment [1] is T1, zebrafish 12-LOX (zf12-LOX, Alox12) (Danio rerio, UniProt A0ACM8Q0F4).
T1 sequence (A0ACM8Q0F4 1-670): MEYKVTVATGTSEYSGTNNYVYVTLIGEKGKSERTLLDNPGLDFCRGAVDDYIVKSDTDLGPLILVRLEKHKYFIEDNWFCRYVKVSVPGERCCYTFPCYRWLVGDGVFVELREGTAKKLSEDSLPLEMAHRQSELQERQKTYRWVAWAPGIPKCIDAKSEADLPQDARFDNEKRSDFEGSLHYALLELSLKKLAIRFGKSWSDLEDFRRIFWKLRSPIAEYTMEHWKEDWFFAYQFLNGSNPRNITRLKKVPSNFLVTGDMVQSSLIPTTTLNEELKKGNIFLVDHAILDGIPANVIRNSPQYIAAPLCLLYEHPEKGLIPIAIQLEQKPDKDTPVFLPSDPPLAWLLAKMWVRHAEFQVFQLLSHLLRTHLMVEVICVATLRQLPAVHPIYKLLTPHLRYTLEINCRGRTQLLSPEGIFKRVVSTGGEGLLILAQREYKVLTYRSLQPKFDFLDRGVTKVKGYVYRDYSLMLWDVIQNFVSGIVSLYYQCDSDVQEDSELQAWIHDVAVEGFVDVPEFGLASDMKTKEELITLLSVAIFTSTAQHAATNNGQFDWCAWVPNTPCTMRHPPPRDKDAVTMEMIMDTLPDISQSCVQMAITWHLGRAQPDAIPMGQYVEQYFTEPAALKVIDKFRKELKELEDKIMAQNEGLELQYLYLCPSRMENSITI
In words: UV-Vis lipoxygenase rate assay. The class given is biochemical. The essentials:
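N-terminal 6xHis-tagged zf12-LOX, expressed from a pFastBac construct, purified on nickel-iminodiacetic acid agarose (>90% pure by SDS-PAGE). Reaction in 25 mM HEPES (pH 8.00), 0.01% Triton X-100, 10 μM arachidonic acid, run as a steady-state kinetic UV-Vis assay. Enzymatic rate measured at six inhibitor concentrations in triplicate; IC50 from a hyperbolic saturation curve fit of rate versus concentration.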

Experiment [2] has as its target T2, human 12-LOX (Human ALOX12) (Homo sapiens, UniProt P18054).
T2 sequence (P18054 1-663): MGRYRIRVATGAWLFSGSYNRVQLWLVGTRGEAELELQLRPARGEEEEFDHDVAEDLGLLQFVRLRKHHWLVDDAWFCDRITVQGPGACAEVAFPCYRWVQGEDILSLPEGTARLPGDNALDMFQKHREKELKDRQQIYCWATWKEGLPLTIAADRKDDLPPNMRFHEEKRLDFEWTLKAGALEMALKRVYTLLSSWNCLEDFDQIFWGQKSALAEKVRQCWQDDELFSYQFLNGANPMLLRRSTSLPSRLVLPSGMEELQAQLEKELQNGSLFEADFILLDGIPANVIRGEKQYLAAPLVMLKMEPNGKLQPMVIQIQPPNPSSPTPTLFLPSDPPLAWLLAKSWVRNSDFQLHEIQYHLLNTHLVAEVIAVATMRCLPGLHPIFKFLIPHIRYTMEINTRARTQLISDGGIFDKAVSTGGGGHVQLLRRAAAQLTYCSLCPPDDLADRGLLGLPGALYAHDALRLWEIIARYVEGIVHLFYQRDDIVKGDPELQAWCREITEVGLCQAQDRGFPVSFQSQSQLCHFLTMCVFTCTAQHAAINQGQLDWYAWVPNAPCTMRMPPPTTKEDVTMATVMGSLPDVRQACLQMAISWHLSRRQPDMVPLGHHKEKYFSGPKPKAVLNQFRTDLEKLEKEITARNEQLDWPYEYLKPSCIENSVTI
Nature of the experiment: biochemical.

The structures appear in SMILES notation. Bounds are passed on as bounds.

Broadly, the IC50 is the point on the concentration scale where inhibition reaches its midpoint. For the molecule `CNc1oc(-c2cccc3ccccc23)nc1C#N` [ML351], the IC50 in experiment [1] is more than 100 µM; in experiment [2], more than 50 µM.

The values are drawn from article PMC7606739 (FASEB journal : official publication of the Federation of …, 2020).
